LMPTP block: LMPTP phosphatase inhibitors, primary screen, biochemical, fluorescence intensity, uHTS. recombinant LMPTP-A, OMFP fluorogenic substrate. inhibition, % at 20 µM. Low molecular weight phosphotyrosine protein phosphatase (Homo sapiens), P24666. 0.22% of 360,000 active;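 active = compounds that cut the enzyme signal by at least half of the control window in the single-dose screen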
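Assay system: LMPTP-A, protein tyrosine phosphatase of low molecular weight / Medium: pH 6.0 Bis-Tris buffer with DTT and Triton X-100 / Schedule: 50 min enzyme reaction at room temperature, protected from light / Measured by: endpoint fluorescence intensity from OMFP dephosphorylation / Read-out basis: % inhibition relative to no-enzyme and uninhibited control wells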
PP5 inh: PP5 phosphatase inhibitors, primary screen, biochemical, fluorescence. inhibition, % at 6.7 µM. Serine/threonine-protein phosphatase 5 (Homo sapiens), P53041. AID 1987, 2009. purified PP5c, OMFP substrate fluorescence. 0.18% of 320,000 active;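 active = inhibition above the campaign's mean inhibition across all tested compounds plus 3 SD, cut at about 9.5% in these data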
PP1 inh: PP1-alpha phosphatase inhibitors, primary screen, counter-screen for PP5 inhibitor project, biochemical, fluorescence, OMFP substrate, single point; Serine/threonine-protein phosphatase PP1-alpha catalytic subunit (Homo sapiens), P62136; purified PP1alpha; inhibition, % at 6.7 µM; 0.9% of 320,000 active;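 active = inhibition above the mean inhibition of all tested compounds plus 3 SD, computed separately for each screening campaign, cut at about 15% in these data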
Scp-1 inhibitor: Scp-1 phosphatase inhibitors, primary screen, biochemical, colorimetric, uHTS; Carboxy-terminal domain RNA polymerase II polypeptide A small phosphatase 1 (Homo …; Recombinant Scp1, phosphopeptide, malachite green phosphate absorbance; inhibition, % at 20 µM; 0.88% of 340,000 active; AID 493091, 2011;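 active = inhibition above about 50% at 20 µM, limit read from the data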
Target sequence (Q9GZU7 76-261 limits assumed): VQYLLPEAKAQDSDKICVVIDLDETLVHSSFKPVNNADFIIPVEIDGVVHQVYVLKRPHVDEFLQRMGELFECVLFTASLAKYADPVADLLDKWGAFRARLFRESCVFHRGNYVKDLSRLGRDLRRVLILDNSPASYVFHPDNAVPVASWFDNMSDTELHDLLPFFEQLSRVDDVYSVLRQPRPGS
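Material – SCP-1 phosphatase catalytic domain, residues 76-261 · Buffer or medium – Acidic Tris acetate buffer with magnesium and detergent · Also added – Phospho 17-mer peptide substrate · Compound – single 20 µM dose, 1% DMSO · Times – 45 min room-temperature reaction, 5 min colour, 30 min stabiliser · Technique – Phosphate-binding colour reagent, absorbance read at 630 nm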
STEP block: STEP phosphatase inhibitors, primary screen, biochemical, fluorescence intensity, uHTS | Tyrosine-protein phosphatase non-receptor type 5 (Homo sapiens), P54829 | recombinant STEP, OMFP fluorogenic substrate | inhibition, % at 20 µM | 0.25% of 360,000 active | AID 588621, 2011;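 active = inhibition at 20 µM, scaled per plate between control wells, above about 37%, limit read from the data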
Target sequence (P54829 whole entry, looked up): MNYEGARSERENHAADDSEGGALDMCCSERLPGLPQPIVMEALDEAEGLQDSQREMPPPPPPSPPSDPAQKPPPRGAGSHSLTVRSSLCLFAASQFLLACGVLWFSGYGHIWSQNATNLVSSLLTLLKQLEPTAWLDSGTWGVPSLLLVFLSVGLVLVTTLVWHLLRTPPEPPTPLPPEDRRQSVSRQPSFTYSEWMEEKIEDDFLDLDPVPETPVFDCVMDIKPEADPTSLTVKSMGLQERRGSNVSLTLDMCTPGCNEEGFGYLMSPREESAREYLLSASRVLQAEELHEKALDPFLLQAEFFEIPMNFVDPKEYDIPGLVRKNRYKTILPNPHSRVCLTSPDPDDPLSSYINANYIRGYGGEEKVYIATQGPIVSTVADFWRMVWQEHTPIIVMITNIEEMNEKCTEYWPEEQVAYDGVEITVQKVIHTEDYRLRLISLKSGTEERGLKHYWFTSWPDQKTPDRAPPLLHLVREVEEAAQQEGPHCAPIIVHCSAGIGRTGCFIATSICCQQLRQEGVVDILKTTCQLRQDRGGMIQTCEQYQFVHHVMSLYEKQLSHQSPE
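Material: STEP (striatal-enriched tyrosine phosphatase) enzyme, cell-free | Medium: 50 mM Bis-Tris pH 6.0 with 2.5 mM DTT and 0.005% Tween 20 | Read-out: Percent inhibition scaled to no-enzyme and uninhibited-enzyme controls, plate-pattern corrected | Signal: Fluorescence read at 480 nm ex / 540 nm em | Times: 20 min reaction, room temperature, in the dark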
Each line names hits and unclear results; the compound was inactive in the other large screens; ! = repeats disagree. Sampled rows, rich in hits. Any-hit rate of the full collection: about 1.9%.

COc1ccc(-c2nc(-c3ccccn3)ncc2S(C)(=O)=O)cc1	none
CCc1ccc(C=C2SC(=S)N(CCCC(=O)Nc3ccc(C(=O)O)cc3)C2=O)cc1	LMPTP block 59.2 (no result: PP5 inh, PP1 inh, Scp-1 inhibitor)
C=CCSC1=N/C(=C\C=C\c2ccco2)C(=O)S1	Scp-1 inhibitor 53
CSc1nnc(-c2ccccc2)n1N	none (no result: PP5 inh, PP1 inh)
CCSc1nc2c(c(=O)[nH]1)C(c1ccncc1)C(C(=O)OC(C)C)=C(C)N2 (stereo not drawn)	none
O=c1cc(CN2CCCCCCC2)c2ccccc2o1	LMPTP block 52.7 (no result: PP5 inh, PP1 inh, Scp-1 inhibitor)
COc1cccc(NC(=O)CN2C(=O)NC(C)(C3CC3)C2=O)c1 (stereo not drawn)	none (no result: PP5 inh, PP1 inh)
CCN1CCN(c2nc3sc4c(c3c(=O)n2-c2ccc(OC)cc2)CCCCC4)CC1	none
N#C/C(=C\c1cn(CCOc2ccccc2)c2ccccc12)C(=O)NCC1CCCO1 (stereo not drawn)	none
COc1ccc(C2c3c(-c4cc(Cl)c(C)cc4O)n[nH]c3C(=O)N2Cc2cccnc2)cc1OC (stereo not drawn)	PP1 inh 15.3
Cc1cc(N2C(=O)C(O)=C(C(=O)c3cc4ccccc4o3)C2c2ccc(Cl)cc2)no1 (stereo not drawn)	PP1 inh 29.1
Cc1cc(N2C(=O)C(O)=C(C(=O)c3cc4ccccc4o3)C2c2cccc(Cl)c2)no1 (stereo not drawn)	PP1 inh 27.5
Cc1ccccc1C(=O)N1CCC(C(=O)N(CC(C)C)c2c(N)n(CC(C)C)c(=O)[nH]c2=O)CC1	none
COc1cccc(C2C(C#N)=C(N)OC3=C2C(=O)CC(c2ccco2)C3)c1OCc1ccc(F)cc1 (stereo not drawn)	none
Cc1ccc(S(=O)(=O)N2CCN(C(=O)c3cc4c(s3)CCCC4)CC2)cc1	none
COc1cccc(/C=N/NC(=O)c2cc3c(OC)ccc(OC)c3[nH]2)c1O	PP1 inh 16
COc1cccc(-c2cc(C(=O)N3CCN(c4ncccn4)CC3)c3ccccc3n2)c1	none
CC(C)n1c(/C=C/[C@@H](O)C[C@@H](O)CC(=O)O)c(-c2ccc(F)cc2)c2ccccc21	none
Cc1ccc(/C=C/C(=O)N2CCc3ccccc32)o1	Scp-1 inhibitor 52.3
CCCCN(C(=O)c1cccc(-n2cccc2)c1)c1c(N)n(CCC)c(=O)[nH]c1=O	Scp-1 inhibitor 69.8
NS(=O)(=O)c1ccc(N/N=C/c2ccc(O)c(O)c2O)c([N+](=O)[O-])c1	LMPTP block 65.2 (no result: PP5 inh, PP1 inh)
CC[C@H](NC(=O)/C=C/[C@H]1O[C@@H](n2cc(C)c(=O)[nH]c2=O)C[C@@H]1O)c1ccccc1	none (no result: PP5 inh, PP1 inh, Scp-1 inhibitor)
CCS(=O)(=O)c1ccc(OC)c(N=Nc2ccc(O)c3ncccc23)c1	PP1 inh 15.2
Cc1ccc(/C=C/c2nc3sc(C(=O)O)c(C)c3c(=O)[nH]2)cc1[N+](=O)[O-]	LMPTP block 64.4, Scp-1 inhibitor 89.4, STEP block 99.0
O=C(Oc1ccc(/C=N/NC(=O)c2ccccn2)cc1)c1cccc(Br)c1	none (no result: PP5 inh, PP1 inh)
O=C1/C(=C/c2ccco2)SC(=S)N1CC1CCCO1 (stereo not drawn)	Scp-1 inhibitor 63.2, STEP block 47.0
Cc1coc2c(C)c3oc(=O)c(CC(=O)N[C@@H](CC(C)C)C(=O)O)c(C)c3cc12	none
NS(=O)(=O)c1ccc(NC(=O)NC2CCCCC2)cc1	none
[N-]=[N+]=NC[C@H](Cc1ccccc1)N1CC[C@@H](NC(=O)OCc2ccccc2)CCC1=O	none
CC1CCCC(C)N1C(=O)COC(=O)/C=C/c1ccco1 (stereo not drawn)	none (no result: PP5 inh, PP1 inh)
O=C(O)CCCN1C(=O)/C(=C\c2ccco2)SC1=S	none (no result: PP5 inh, PP1 inh)
COc1ccc(CCNC(=O)c2ccncc2)cc1OC	none
CCCCSc1nc2c(cc1C#N)CCC2	none
Cc1ccc(NC(=O)C(=O)NCCCN2CCCC2=O)cc1	none
COc1ccccc1N1CCN(C(=O)c2cc(S(=O)(=O)N3CCCCC3)ccc2C)CC1	none (no result: PP5 inh, PP1 inh)
O=C(NNC(=O)c1ccccc1F)c1cccc(-n2cccc2)c1	Scp-1 inhibitor 78.9
Cc1cc(N2CCN(C(c3ccnc4ccccc34)c3nnnn3-c3c(C)cccc3C)CC2)c2ccccc2n1 (stereo not drawn)	LMPTP block 89 (no result: PP5 inh, PP1 inh, Scp-1 inhibitor, STEP block)
COc1ccc(/C=N/NC(=O)c2cc(O)c(O)c(O)c2)cc1Cn1cc([N+](=O)[O-])cn1	LMPTP block 62, Scp-1 inhibitor 83 (no result: PP5 inh, PP1 inh)
COC(=O)c1ccc2c(c1)NC(=O)C(N1CCCC1)S2 (stereo not drawn)	none
CC1=NN(c2ccc(C)c(C)c2)C(=O)/C1=C\C=C\c1ccc([N+](=O)[O-])o1	Scp-1 inhibitor 65.1
COc1ccc(C(=O)Nc2cccc(-c3ccc(N4CCOCC4)nn3)c2)cc1	none
CC1(c2ccccc2Cl)NC(=O)N(CC(=O)N2CCN(S(=O)(=O)c3ccccc3)CC2)C1=O (stereo not drawn)	none
O=[N+]([O-])c1ccc(-c2nc(Nc3ccc(O)cc3)c3ccccc3n2)cc1	none (no result: PP5 inh, PP1 inh)
CCCOc1ccc(C2C(C(=O)c3ccc(C)o3)=C(O)C(=O)N2Cc2ccco2)cc1OCC (stereo not drawn)	PP1 inh 35
O=[N+]([O-])c1ccc2oc(/C=C/c3ccc(O)cc3)nc2c1	none (no result: PP5 inh, PP1 inh, Scp-1 inhibitor)
O=c1c2ccccc2sn1-c1nccs1	Scp-1 inhibitor 96.5 (no result: PP5 inh, PP1 inh)
COC(=O)C(C)N1C(=O)S/C(=C\c2ccc(-c3ccc(C(=O)O)cc3C)o2)C1=O (stereo not drawn)	Scp-1 inhibitor 63.5
C[C@@H](NC(=O)Cn1ccc(NC(=O)OCc2ccccc2)nc1=O)c1cccc2ccccc12	none
O=C(O)c1ccc(N=Nc2c(O)[nH]c3ccc(Br)cc23)cc1	none
CCn1c(SCc2nc3sc(C(=O)O)c(C)c3c(=O)[nH]2)nc2ccccc21	Scp-1 inhibitor 65.4
O=C(Nc1nnc(SCc2c(Cl)cccc2Cl)s1)c1ccc2ncsc2c1	none (no result: LMPTP block, Scp-1 inhibitor, STEP block)
CNc1cccccc1=S	LMPTP block 58.1
Cc1ccc2[nH]c3nc(N/N=C/c4cccc(O)c4)nnc3c2c1	PP1 inh 16
CCn1c(/C=C/N(C)c2ccccc2)[n+](CC)c2ccc(Cl)cc21	Scp-1 inhibitor 74.0
COc1c(C)cccc1C(=O)NC(=S)Nc1cccc2nsnc12	none (no result: PP5 inh, PP1 inh)
Cn1nc(-c2ccccn2)nc2c(=O)n(C)c(=O)nc1-2	LMPTP block 67.7, PP5 inh 16.5, PP1 inh 40.8, STEP block 67.4
CC1=C/C(=C\c2ccc(Br)o2)C(=O)O1	Scp-1 inhibitor 82.2
O=c1c2c3c(sc2nc(N2CCNCC2)n1-c1cccc(Cl)c1)CCCCC3	PP1 inh 15.2 (no result: LMPTP block, Scp-1 inhibitor, STEP block)
CCOC(=O)Cc1cc(C)[nH]c1C(=O)OCC	none
O=C1OC(c2cccs2)=N/C1=C/c1ccc(-c2cccc(C(=O)O)c2)o1	Scp-1 inhibitor 65.0 (no result: PP5 inh, PP1 inh)
COc1ccc(/C=C/C(=O)NC(=S)NNC(=O)c2cccs2)cc1	PP1 inh 16.5
CCc1ccc(-c2cc(C)no2)cc1S(=O)(=O)N1CCN(c2ccc(OC)cc2)CC1	none
